Results published in ChEMBL document CHEMBL3232746, “Diamidine compounds for selective inhibition of protein arginine methyltransferase 1” (J Med Chem, 2014).
Activity calls are given as the source filed them. The calls are words filed in the database; no cut-off is given here.

Key:
[1] = target: T1, Protein arginine N-methyltransferase 5 (Homo sapiens, UniProt O14744); test: Inhibition of HA-tagged recombinant PRMT5 (unknown origin) expressed in HEK293T cells using [3H]SAM and histone H4 (1 to 20) as substrate after 8 mins by P81 filter binding assay; design: species or system HEK-293T
T1 sequence (O14744 whole entry): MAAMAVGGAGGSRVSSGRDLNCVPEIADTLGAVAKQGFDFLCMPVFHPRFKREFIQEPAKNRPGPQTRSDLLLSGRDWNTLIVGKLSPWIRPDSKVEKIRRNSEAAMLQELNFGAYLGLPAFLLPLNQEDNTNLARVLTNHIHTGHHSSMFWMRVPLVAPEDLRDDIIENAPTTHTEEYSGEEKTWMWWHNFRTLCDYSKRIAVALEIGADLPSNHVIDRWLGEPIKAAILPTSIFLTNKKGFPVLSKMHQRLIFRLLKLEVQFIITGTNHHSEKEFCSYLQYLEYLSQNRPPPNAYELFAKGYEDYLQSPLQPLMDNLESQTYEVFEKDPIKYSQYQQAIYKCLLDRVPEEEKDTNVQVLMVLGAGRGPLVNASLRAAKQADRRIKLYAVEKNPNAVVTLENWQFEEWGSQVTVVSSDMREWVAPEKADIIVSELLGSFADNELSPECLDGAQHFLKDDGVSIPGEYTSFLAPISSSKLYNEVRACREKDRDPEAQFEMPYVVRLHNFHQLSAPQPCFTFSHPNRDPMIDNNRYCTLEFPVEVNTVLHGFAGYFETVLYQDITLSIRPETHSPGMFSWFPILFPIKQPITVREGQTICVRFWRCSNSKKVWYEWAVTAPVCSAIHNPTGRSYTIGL
Method in brief: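 HA-PRMT5 from HEK293T co-transfected with PRMT5 and WDR77 plasmids, HA-bead purified; 0.04 μM enzyme, 0.5 μM [3H]SAM, 1 μM H4(1–20) in HEPES pH 8.0 buffer; inhibitor preincubated with enzyme and SAM 5 min before peptide start; 8 min at 30 °C; P81 disks washed in NaHCO3 pH 9.0, scintillation counted; IC50 over varied inhibitor concentrations.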

[2] = target: T2, Histone-arginine methyltransferase CARM1 (Homo sapiens, UniProt Q86X55); test: Inhibition of GST-tagged CARM1 (unknown origin) using [3H]SAM and histone H3.1 as substrate at 20 uM after 1 hr by P81 filter binding assay
T2 sequence (Q86X55 whole entry): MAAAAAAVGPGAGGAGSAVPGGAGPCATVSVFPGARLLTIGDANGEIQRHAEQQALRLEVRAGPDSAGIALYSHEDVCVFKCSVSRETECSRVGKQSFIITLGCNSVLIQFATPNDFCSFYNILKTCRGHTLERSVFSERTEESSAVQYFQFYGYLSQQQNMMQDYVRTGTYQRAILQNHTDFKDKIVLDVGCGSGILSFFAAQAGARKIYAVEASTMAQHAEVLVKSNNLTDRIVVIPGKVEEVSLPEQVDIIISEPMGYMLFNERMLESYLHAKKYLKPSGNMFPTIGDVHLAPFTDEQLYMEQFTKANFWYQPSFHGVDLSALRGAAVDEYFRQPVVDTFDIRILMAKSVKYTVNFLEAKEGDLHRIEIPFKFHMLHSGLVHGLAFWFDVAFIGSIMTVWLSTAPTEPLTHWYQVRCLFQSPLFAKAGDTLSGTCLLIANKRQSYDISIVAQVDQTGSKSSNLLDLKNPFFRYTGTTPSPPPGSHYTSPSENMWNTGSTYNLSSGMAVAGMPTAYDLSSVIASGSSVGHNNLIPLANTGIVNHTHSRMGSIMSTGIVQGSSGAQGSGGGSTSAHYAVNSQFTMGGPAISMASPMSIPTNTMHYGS

[3] = target: Protein arginine N-methyltransferase 6 (Homo sapiens, UniProt Q96LA8); test: Inhibition of His6x-tagged PRMT6 (unknown origin) using [3H]SAM and histone H3.1 as substrate at 20 uM after 1 hr by P81 filter binding assay
Sequence of Protein arginine N-methyltransferase 6 (Q96LA8 whole entry): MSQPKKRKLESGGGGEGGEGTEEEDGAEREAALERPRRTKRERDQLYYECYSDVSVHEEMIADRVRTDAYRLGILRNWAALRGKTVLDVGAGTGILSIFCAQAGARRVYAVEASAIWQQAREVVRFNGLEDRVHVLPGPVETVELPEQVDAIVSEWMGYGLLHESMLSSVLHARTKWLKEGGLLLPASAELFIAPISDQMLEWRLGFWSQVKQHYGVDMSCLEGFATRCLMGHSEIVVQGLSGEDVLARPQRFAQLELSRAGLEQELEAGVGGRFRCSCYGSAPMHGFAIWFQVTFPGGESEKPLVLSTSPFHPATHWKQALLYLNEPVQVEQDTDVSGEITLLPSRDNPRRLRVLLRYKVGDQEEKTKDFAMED
Method in brief: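 P81 filter-binding assay with 1 μM histone H3.1 as acceptor and 0.5 μM [3H]SAM in 50 mM HEPES pH 8.0, 50 mM NaCl, 1 mM EDTA, 0.5 mM DTT; enzyme, SAM and inhibitor preincubated 5 min, then substrate added; 1 h at 30 °C; methylation by scintillation counting.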

[4] = target: T3, Protein arginine N-methyltransferase 1 (Homo sapiens, UniProt Q99873); test: Inhibition of PRMT1 in human 293T cells assessed as reduction of GFP-ALY methylation by Western blot analysis; format: cell-based
Method in brief: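 GFP-ALY stably expressing 293T cells in DMEM + 10% FBS, treated 15 h with 20 μM compound; lysed on ice in NP-40 buffer; GFP-ALY pulled down on GFP antibody beads; SDS-PAGE and Western blot with ASYM24 methylarginine antibody, equal GFP-ALY loading.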
Target sequence in this assay (Q99873 whole entry, looked up): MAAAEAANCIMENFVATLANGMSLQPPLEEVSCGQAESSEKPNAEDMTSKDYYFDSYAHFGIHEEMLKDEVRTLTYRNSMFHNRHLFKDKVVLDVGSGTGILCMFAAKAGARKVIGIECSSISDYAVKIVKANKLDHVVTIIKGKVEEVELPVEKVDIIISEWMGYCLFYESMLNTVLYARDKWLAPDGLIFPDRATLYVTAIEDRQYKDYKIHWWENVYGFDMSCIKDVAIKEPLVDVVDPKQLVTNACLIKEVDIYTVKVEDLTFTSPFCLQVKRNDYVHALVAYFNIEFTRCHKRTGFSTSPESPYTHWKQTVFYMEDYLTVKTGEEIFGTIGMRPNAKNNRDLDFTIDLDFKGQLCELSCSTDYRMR

[5] = system: MOLM-13; test: Antiproliferative activity against human MOLM13 cells with MLL-AF9 translocation assessed as cell viability at 20 uM measured everyday for 3 days by CellTiter-Glo assay; format: functional, cell-based
Method in brief: (§1)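 RPMI + 10% FBS culture; 1000–1500 cells seeded per well; 20 μM compound or matching DMSO volume added; CellTiter-Glo luminescence read at 0, 24, 48, 72 h after treatment; viability expressed as percent of viable cells relative to DMSO-treated control.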

[6] = target: T3, Protein arginine N-methyltransferase 1; test: Inhibition of His6x-tagged recombinant PRMT1 (unknown origin) expressed in Escherichia coli BL21(DE3) using fluorescein-labeled histone H4 (1 to 20) as substrate at 10 to 50 uM after 8 mins by competitive fluorescence anisotropy binding assay
Method in brief: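 0.2 μM fluorescein-labelled H4(1–20) and 2 μM PRMT1 in P81 assay buffer (HEPES pH 8.0); inhibitor titrated in until signal plateaued; anisotropy read at excitation 498 nm, emission 524 nm.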
Target sequence in this assay (Q99873 whole entry, looked up): as above

[7] = system: HL-60; test: Antiproliferative activity against human HL60 cells with PML-RAR alpha translocation assessed as cell viability at 20 uM measured everyday for 3 days by CellTiter-Glo assay; format: functional, cell-based; method in brief: as §1
[8] = target: T1, Protein arginine N-methyltransferase 5; test: Inhibition of HA-tagged recombinant PRMT5 (unknown origin) expressed in HEK293T cells using [3H]SAM and histone H4 (1 to 20) as substrate at 20 uM after 8 mins by P81 filter binding assay
Method in brief: (§2)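 Enzyme 0.04 μM (His-PRMT1 purified on Ni-NTA, or HA-PRMT5 co-expressed with WDR77 in 293T and purified on HA beads). Assay used 0.5 μM [3H]SAM and 1 μM H4(1–20) in 50 mM HEPES pH 8.0, 50 mM NaCl, 1 mM EDTA, 0.5 mM DTT. Preincubation 5 min at room temperature, then 8 min at 30 °C. P81 filter binding with scintillation counting. Compared with no-inhibitor control.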

[9] = organism: Homo sapiens; test: Antiproliferative activity against human CHRF-288-11 cells harboring trisomy 21 assessed as cell viability at 20 uM measured everyday for 3 days by CellTiter-Glo assay; format: functional, cell-based; method in brief: as §1
[10] = target: T3, Protein arginine N-methyltransferase 1; test: Inhibition of His6x-tagged recombinant PRMT1 (unknown origin) expressed in Escherichia coli BL21(DE3) using [3H]SAM and histone H4 (1 to 20) as substrate after 8 mins by P81 filter binding assay
Target sequence in this assay (Q99873 whole entry): as the sequence (Q99873 whole entry, looked up) above

[11] = system: CMY; test: Antiproliferative activity against human CMY cells harboring trisomy 21 assessed as cell viability at 20 uM measured everyday for 3 days by CellTiter-Glo assay; format: functional, cell-based; method in brief: as §1
[12] = target: T3, Protein arginine N-methyltransferase 1; test: Inhibition of His6x-tagged recombinant PRMT1 (unknown origin) expressed in Escherichia coli BL21(DE3) using [3H]SAM and histone H4 (1 to 20) as substrate at 20 uM after 8 mins by P81 filter binding assay; method in brief: as §2
Target sequence in this assay (Q99873 whole entry, looked up): as above

[13] = system: Jurkat; test: Antiproliferative activity against human Jurkat cells assessed as cell viability at 20 uM measured everyday for 3 days by CellTiter-Glo assay; format: functional, cell-based; method in brief: as §1
[14] = system: HEL; test: Antiproliferative activity against human HEL cells harboring JAK2 V617F mutant assessed as cell viability at 20 uM measured everyday for 3 days by CellTiter-Glo assay; format: functional, cell-based; method in brief: as §1
[15] = target: T3, Protein arginine N-methyltransferase 1; test: Competitive inhibition of His6x-tagged recombinant PRMT1 (unknown origin) expressed in Escherichia coli BL21(DE3) using [3H]SAM and histone H4 (1 to 20) as substrate by double reciprocal plot analysis
Method in brief: (§3)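 Radiometric P81 filter-binding kinetics in 50 mM HEPES pH 8.0, 50 mM NaCl, 1 mM EDTA, 0.5 mM DTT, 30 °C; inhibitor at 0, 10, 20, 30, 40 μM; initial velocities with H4-20 varied at 3 μM [3H]SAM, or [3H]SAM varied at 15 μM H4-20; Michaelis–Menten and double-reciprocal analysis giving Kis and Kii.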
Target sequence in this assay (Q99873 whole entry, looked up): as above

[16] = target: T3, Protein arginine N-methyltransferase 1; test: Uncompetitive inhibition of His6x-tagged recombinant PRMT1 (unknown origin) expressed in Escherichia coli BL21(DE3) using [3H]SAM and histone H4 (1 to 20) as substrate by double reciprocal plot analysis; method in brief: as §3
Target sequence in this assay (Q99873 whole entry, looked up): as above

## N=C(N)c1ccc(/C=C/c2ccc(C(=N)N)cc2)cc1 [STILBAMIDINE]
[1]
  IC50: 44.1 µM
[2]
  IC50: 400 µM
[3]
  IC50: 173 µM

## N=C(N)c1ccc(-c2ccc(-c3ccc(C(=N)N)cc3)o2)cc1 [FURAMIDINE]
[1]
  IC50: 166 µM
[4]
  inhibition: Active
[5]
  inhibition: Active
[6]
  inhibition: Active
[7]
  inhibition: Active
[8]
  inhibition: 11%
[9]
  inhibition: Active
[10]
  IC50: 9.4 µM
[2]
  IC50: > 400 µM
[11]
  inhibition: Active
[12]
  inhibition: > 75%
[13]
  inhibition: Active
[3]
  IC50: 283 µM
[14]
  inhibition: inactive
[15]
  Kis: 2.6 µM
[16]
  Kii: 26 µM

## N=C(N)c1ccc(-c2ccc(-c3ccc(C(=N)N)nc3)o2)cc1
[1]
  IC50: 186 µM
[10]
  IC50: 7.2 µM
[2]
  IC50: > 400 µM
[3]
  IC50: 211 µM

## N=C(N)c1ccc(-c2ccc(-c3ccc(C(=N)N)c(F)c3)o2)cc1F
[8]
  inhibition: Active
[12]
  inhibition: Active

## N=C(N)c1ccc(-c2ccc(-c3ccc(OCCCCCCCCOc4ccc(-c5ccc(-c6ccc(C(=N)N)cc6)o5)cc4)cc3)o2)cc1
[8]
  inhibition: > 85%
[12]
  inhibition: > 85%
